Experimental data as given in ChEMBL document CHEMBL3632581, “Dimers of Melampomagnolide B Exhibit Potent Anticancer Activity against Hematological and Solid Tumor Cells” (J Med Chem, 2015).

Legend:
KM12 = experiment: Cytotoxicity against human KM12 cells after 48 hrs by SRB assay; format: functional; conditions: KM12, 48 h; for CC50: read-out: LC50 (the source's name)
Procedure, shortened: (§1)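 NCI-60 five-dose screen at 10−8 to 10−4 M. Cells were plated at 5,000–40,000/well in RPMI 1640 with 5% FBS and 2 mM L-glutamine, then preincubated 24 h, and time-zero plates were TCA-fixed. Compound was added from DMSO stocks and exposed 48 h at 37 °C. Cells were TCA-fixed, SRB-stained, and read at 515 nm. LC50 is the concentration halving the cell population through cell death.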

OVCAR-8 = experiment: Cytotoxicity against human OVCAR8 cells after 48 hrs by SRB assay; format: functional; conditions: OVCAR-8, 48 h; for CC50: read-out: LC50 (the source's name); procedure, shortened: as §1
LOX IMVI = experiment: Cytotoxicity against human LOXIMVI cells after 48 hrs by SRB assay; format: functional; conditions: for CC50: read-out: LC50 (the source's name); procedure, shortened: as §1
SN12C = experiment: Cytotoxicity against human SN12C cells after 48 hrs by SRB assay; format: functional; conditions: for CC50: read-out: LC50 (the source's name); procedure, shortened: as §1
[1] = Antileukemic activity against human AML02 cells after 24 hrs by annexin V/7-AAD staining-based flow cytometric analysis; format: functional, cell-based
Procedure, shortened: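 Primary AML specimens from consenting donors, isolated by Ficoll-Paque gradient and sometimes cryopreserved. Cells were held 1 h in serum-free IMDM with 20% BIT 9500, LDL and β-mercaptoethanol before drug (DMSO stock diluted in PBS, ≤0.5% DMSO final). Exposure was 24 h over 0.5-10 μM. Annexin V/7-AAD double-negative cells, normalized to vehicle, gave the EC50. Run in triplicate.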

UACC-62 = experiment: Cytotoxicity against human UACC62 cells after 48 hrs by SRB assay; format: functional; conditions: UACC-62, 48 h; for CC50: read-out: LC50 (the source's name)
Procedure, shortened: (§2)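 NCI-60 screen: cells grown in RPMI 1640 with 5% FBS and 2 mM L-glutamine, plated at 5,000–40,000 cells/well by doubling time, and preincubated 24 h at 37 °C before drug. Drug was diluted from DMSO stock and given at five concentrations, 10−4 to 10−8 M, for 48 h. Cells fixed with cold TCA, SRB stained, OD read at 515 nm against time-zero and vehicle plates. LC50 taken as the concentration that halves cell population through cell death.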

PC-3 = experiment: Cytotoxicity against human PC3 cells after 48 hrs by SRB assay; format: functional; conditions: PC-3, 48 h; procedure, shortened: as §1
[2] = Antileukemic activity against human M9-ENL1 cells after 24 hrs by annexin V/7-AAD staining-based flow cytometric analysis; format: functional, cell-based
Procedure, shortened: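 M9-ENL1 cells in alpha-MEM with 5% human plasma, 20% FBS, SCF, IL-3, IL-7 and FLT3. Drug came from a DMSO stock diluted in PBS (≤0.5% DMSO final), for 24 h over 0.5-10 μM. Cells negative for both annexin V and 7-AAD were taken as non-apoptotic and normalized to vehicle. EC50 read from dose-response curves, triplicate.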

SR = experiment: Cytotoxicity against human SR cells after 48 hrs by SRB assay; format: functional; conditions: for CC50: read-out: LC50 (the source's name); procedure, shortened: as §2
ACHN = experiment: Cytotoxicity against human ACHN cells after 48 hrs by SRB assay; format: functional; conditions: for CC50: read-out: LC50 (the source's name); procedure, shortened: as §1
HL-60(TB) = experiment: Cytotoxicity against human HL-60(TB) cells after 48 hrs by SRB assay; format: functional; conditions: HL-60, 48 h; for CC50: read-out: LC50 (the source's name); procedure, shortened: as §1
SK-MEL-5 = experiment: Cytotoxicity against human SK-MEL-5 cells after 48 hrs by SRB assay; format: functional; conditions: SK-MEL-5, 48 h; for CC50: read-out: LC50 (the source's name); procedure, shortened: as §1
CAKI-1 = experiment: Cytotoxicity against human Caki1 cells after 48 hrs by SRB assay; format: functional; conditions: CAKI-1, 48 h; for CC50: read-out: LC50 (the source's name); procedure, shortened: as §1
MDA-MB-468 = experiment: Cytotoxicity against human MDA-MB-468 cells after 48 hrs by SRB assay; format: functional; conditions: MDA-MB-468, 48 h; procedure, shortened: as §1
NCI-H226 = experiment: Cytotoxicity against human NCI-H226 cells after 48 hrs by SRB assay; format: functional; conditions: NCI-H226, 48 h; for CC50: read-out: LC50 (the source's name); procedure, shortened: as §1
UO-31 = experiment: Cytotoxicity against human UO31 cells after 48 hrs by SRB assay; format: functional; conditions: UO-31, 48 h; for CC50: read-out: LC50 (the source's name); procedure, shortened: as §2
NCI-H23 = experiment: Cytotoxicity against human NCI-H23 cells after 48 hrs by SRB assay; format: functional; conditions: NCI-H23, 48 h; for CC50: read-out: LC50 (the source's name); procedure, shortened: as §1
SK-OV-3 = experiment: Cytotoxicity against human SKOV3 cells after 48 hrs by SRB assay; format: functional; conditions: SK-OV-3, 48 h; for CC50: read-out: LC50 (the source's name); procedure, shortened: as §1
A549 = experiment: Cytotoxicity against human A549 cells after 48 hrs by SRB assay; format: functional; conditions: A549, 48 h; for CC50: read-out: LC50 (the source's name); procedure, shortened: as §1
OVCAR-4 = experiment: Cytotoxicity against human OVCAR4 cells after 48 hrs by SRB assay; format: functional; conditions: OVCAR-4, 48 h; for CC50: read-out: LC50 (the source's name); procedure, shortened: as §1
SW-620 = experiment: Cytotoxicity against human SW620 cells after 48 hrs by SRB assay; format: functional; conditions: SW-620, 48 h; for CC50: read-out: LC50 (the source's name); procedure, shortened: as §2
Malme-3M = experiment: Cytotoxicity against human MALME-3M cells after 48 hrs by SRB assay; format: functional; conditions: for CC50: read-out: LC50 (the source's name); procedure, shortened: as §1
NCI-H522 = experiment: Cytotoxicity against human NCI-H522 cells after 48 hrs by SRB assay; format: functional; conditions: NCI-H522, 48 h; for CC50: read-out: LC50 (the source's name); procedure, shortened: as §1
NCI-H460 = experiment: Cytotoxicity against human NCI-H460 cells after 48 hrs by SRB assay; format: functional; conditions: NCI-H460, 48 h; for CC50: read-out: LC50 (the source's name); procedure, shortened: as §1
SF-539 = experiment: Cytotoxicity against human SF539 cells after 48 hrs by SRB assay; format: functional; conditions: SF-539, 48 h; for CC50: read-out: LC50 (the source's name); procedure, shortened: as §1
[3] = Cytotoxicity against human NCI-ADR-RES cells after 48 hrs by SRB assay; format: functional; conditions: for CC50: read-out: LC50 (the source's name); procedure, shortened: as §1
SF-268 = experiment: Cytotoxicity against human SF268 cells after 48 hrs by SRB assay; format: functional; conditions: SF-268, 48 h; for CC50: read-out: LC50 (the source's name); procedure, shortened: as §1
[4] = Cytotoxicity against hematopoietic progenitor cells isolated from human umbilical cord blood by annexin V staining-based flow cytometric analysis; format: cell-based
Procedure, shortened: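 Cord-blood mononuclear cells from Ficoll-Paque were plated in serum-free medium, with drug from a DMSO stock (≤0.5% DMSO final). Cells were stained for CD34, CD45 and annexin V. The non-apoptotic fraction (annexin V-negative within the CD34+CD45dim compartment) was normalized to vehicle, and EC50 was fitted where possible. Triplicate.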

SF-295 = experiment: Cytotoxicity against human SF295 cells after 48 hrs by SRB assay; format: functional; conditions: SF-295, 48 h; for CC50: read-out: LC50 (the source's name); procedure, shortened: as §1
BT-549 = experiment: Cytotoxicity against human BT549 cells after 48 hrs by SRB assay; format: functional; conditions: BT-549, 48 h; procedure, shortened: as §1
DU-145 = experiment: Cytotoxicity against human DU145 cells after 48 hrs by SRB assay; format: functional; conditions: DU-145, 48 h; procedure, shortened: as §1

## C=C1C(=O)O[C@H]2[C@H]1CC/C(COC(=O)NCCCCCNC(=O)OC/C1=C/CC[C@@]3(C)O[C@H]3[C@H]3OC(=O)C(=C)[C@@H]3CC1)=C\CC[C@@]1(C)O[C@@H]21
KM12
  GI50: 6.53 µM
  CC50: 54.2 µM
OVCAR-8
  GI50: 3.27 µM
  CC50: 61 µM
LOX IMVI
  GI50: 0.46 µM
  CC50: 5.82 µM
SN12C
  GI50: 2.49 µM
  CC50: 45.5 µM
[1]
  EC50: 0.9 µM
UACC-62
  GI50: 1.41 µM
  CC50: 7.04 µM
PC-3
  GI50: 3.79 µM
  LC50 (concentration killing half the cell population): 49.4 µM
[2]
  EC50: 0.57 µM
SR
  GI50: 0.38 µM
  CC50: > 100 µM
ACHN
  GI50: 3.05 µM
  CC50: 35.4 µM
HL-60(TB)
  GI50: 0.31 µM
  CC50: > 100 µM
SK-MEL-5
  GI50: 3.19 µM
  CC50: 37 µM
CAKI-1
  GI50: 16.1 µM
  CC50: 68.1 µM
MDA-MB-468
  GI50: 1.06 µM
  LC50: 24.7 µM
NCI-H226
  GI50: 2.56 µM
  CC50: 30.9 µM
UO-31
  GI50: 8.9 µM
  CC50: 52.3 µM
NCI-H23
  GI50: 2.66 µM
  CC50: 45.5 µM
SK-OV-3
  GI50: 5.99 µM
  CC50: 49.9 µM
A549
  GI50: 14.9 µM
  CC50: 71.7 µM
OVCAR-4
  GI50: 2.72 µM
  CC50: 41.9 µM
SW-620
  GI50: 0.43 µM
  CC50: 5.14 µM
Malme-3M
  GI50: 2.06 µM
  CC50: 27.3 µM
NCI-H522
  GI50: 0.22 µM
  CC50: 0.88 µM
NCI-H460
  GI50: 4.34 µM
  CC50: 50.7 µM
SF-539
  GI50: 1.92 µM
  CC50: 12.7 µM
[3]
  GI50: 70 µM
  CC50: > 100 µM
SF-268
  GI50: 3.08 µM
  CC50: 42.3 µM
[4]
  EC50: > 10 µM
SF-295
  GI50: 11.1 µM
  CC50: 65.2 µM
BT-549
  GI50: 1 µM
  LC50: 4.96 µM
DU-145
  GI50: 3.06 µM
  LC50 (concentration killing half the cells): 32.6 µM

## C=C1C(=O)O[C@H]2[C@H]1CC/C(COC(=O)NCCCCCCCCNC(=O)OC/C1=C/CC[C@@]3(C)O[C@H]3[C@H]3OC(=O)C(=C)[C@@H]3CC1)=C\CC[C@@]1(C)O[C@@H]21
KM12
  GI50: 1.29 µM
  CC50: 7.49 µM
OVCAR-8
  GI50: 0.32 µM
  CC50: 6.77 µM
LOX IMVI
  GI50: 0.17 µM
  CC50: 0.76 µM
SN12C
  GI50: 0.26 µM
  CC50: 5.49 µM
[1]
  EC50: 1.2 µM
UACC-62
  GI50: 0.19 µM
  CC50: 1.72 µM
PC-3
  GI50: 0.38 µM
  LC50 (concentration killing half the cell population): 5.2 µM
[2]
  EC50: 2 µM
SR
  GI50: 0.31 µM
  CC50: > 100 µM
ACHN
  GI50: 0.25 µM
  CC50: 2.85 µM
HL-60(TB)
  GI50: 0.26 µM
  CC50: > 100 µM
SK-MEL-5
  GI50: 1.21 µM
  CC50: 5.53 µM
CAKI-1
  GI50: 0.65 µM
  CC50: 4.79 µM
MDA-MB-468
  GI50: 0.19 µM
  LC50: 1.5 µM
NCI-H226
  GI50: 1.81 µM
  CC50: 21.1 µM
UO-31
  GI50: 0.88 µM
  CC50: 4.9 µM
NCI-H23
  GI50: 0.48 µM
  CC50: 4.86 µM
SK-OV-3
  GI50: 3.64 µM
  CC50: 35.1 µM
A549
  GI50: 1.7 µM
  CC50: 7.26 µM
OVCAR-4
  GI50: 0.52 µM
  CC50: 4.63 µM
SW-620
  GI50: 0.23 µM
  CC50: 3.37 µM
Malme-3M
  GI50: 0.19 µM
  CC50: 0.92 µM
NCI-H522
  GI50: 0.18 µM
  CC50: 0.89 µM
NCI-H460
  GI50: 1.75 µM
  CC50: 9.02 µM
SF-539
  GI50: 0.23 µM
  CC50: 2.26 µM
[3]
  GI50: 3.91 µM
  CC50: 82 µM
SF-268
  GI50: 0.99 µM
  CC50: 7.24 µM
[4]
  EC50: > 10 µM
SF-295
  GI50: 1.95 µM
  CC50: 16.2 µM
BT-549
  GI50: 0.25 µM
  LC50: 3.57 µM
DU-145
  GI50: 1.1 µM
  LC50 (concentration killing half the cells): 4.81 µM
